Active and inactive are the calls of the source.

Among the data in ChEMBL document CHEMBL3414544, “PAINS in the assay: chemical mechanisms of assay interference and promiscuous enzymatic inhibition observed during a sulfhydryl-scavenging HTS” (J Med Chem, 2015) are Activity and IC50 values, retold here.

Series [1] can be described thus: Fluorescence quenching in HTS buffer with 20 uM 7-diethylamino-3-(4'-maleimidyl-phenyl)-4-methylcoumarin assessed as fluorescence signal reduction at 10 uM after 10 mins. It is filed as physicochemical.
The nature of series [2]: Fluorescence quenching assessed as fluorescence signal reduction at 10 uM after 10 mins. It is filed as physicochemical. In outline: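 CPM (20 μM final) and CoA (5 μM final) reacted to completion in assay buffer (stable plateau, usually ~5 min); adduct solution added to wells preplated with compound; shaken 5 min, equilibrated 5 min at room temperature; fluorescence intensity read as percent signal reduction versus DMSO controls. Flagged as quencher at >20% signal reduction at 10 μM final compound.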

In series [3] the target is T1, Histone acetyltransferase RTT109 (Saccharomyces cerevisiae (strain ATCC 204508 / S288c) (Baker's yeast)) (UniProt Q07794).
T1 sequence (whole entry): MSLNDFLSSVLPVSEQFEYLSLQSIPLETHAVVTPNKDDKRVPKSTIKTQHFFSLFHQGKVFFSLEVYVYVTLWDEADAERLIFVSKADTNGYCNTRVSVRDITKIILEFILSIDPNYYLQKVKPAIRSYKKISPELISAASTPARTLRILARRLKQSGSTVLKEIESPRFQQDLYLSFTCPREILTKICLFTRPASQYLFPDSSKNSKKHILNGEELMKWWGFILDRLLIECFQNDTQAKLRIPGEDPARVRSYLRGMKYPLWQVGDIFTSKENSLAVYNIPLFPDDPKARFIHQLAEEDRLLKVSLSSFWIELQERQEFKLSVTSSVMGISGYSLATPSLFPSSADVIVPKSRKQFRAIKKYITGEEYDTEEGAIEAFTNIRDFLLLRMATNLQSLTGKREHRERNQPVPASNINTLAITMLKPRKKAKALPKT
In words: Inhibition of Vps75-stimulated recombinant Saccharomyces cerevisiae histone acetyltransferase Rtt109 assessed as H3K27 acetylated product at […] after 45 mins by Slot bolt inhibiton assay.

Series [4] is described as follows: Fluorescence quenching in HTS buffer assessed as fluorescence signal reduction at 10 uM after 10 mins. It is filed as physicochemical.
Series [5] addresses T1, Histone acetyltransferase RTT109 (Saccharomyces cerevisiae (strain ATCC 204508 / S288c) (Baker's yeast)). The series is described as follows: Inhibition of Vps75-stimulated recombinant Saccharomyces cerevisiae histone acetyltransferase Rtt109 assessed as H3K56 acetylated product at […] after 45 mins by Slot bolt inhibiton assay.
The nature of series [6]: Fluorescence quenching in HTS buffer with […] CoA assessed as fluorescence signal reduction at 10 uM after 10 mins. It is filed as physicochemical.
The target in series [7] is T2, Histone acetyltransferase RTT109 (Saccharomyces cerevisiae (strain ATCC 204508 / S288c) (Baker's yeast), UniProt Q07794).
T2 sequence (Q07794 whole entry): T1 sequence (whole entry)
In words: Inhibition of Vps75-stimulated recombinant Saccharomyces cerevisiae histone acetyltransferase Rtt109 using Asf1-dH3-H4 as substrate assessed as coenzyme A production after 45 mins by CPM based HTS assay. The note with it: read-out: IC50. In outline: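 Recombinant Rtt109–Vps75 at 50 nM, with Asf1–dH3–H4 as substrate and acetyl-CoA as acetyl donor. Buffer contained freshly prepared 0.01% Triton X-100. The CoA product was detected by fluorescence of its CPM adduct. Plates had Z′ ≥0.5. IC50 came from a four-parameter variable-slope fit.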

`CC(C)(C)c1ccc(S(=O)(=O)Nc2ccc(O)c(Cl)c2)cc1`: the Activity entry in series [1], in series [2], in series [4] and in series [6] was “Not Active” throughout. The outcome in series [3] and in series [5] was inactive. In addition, in series [7], the IC50 – broadly, the concentration that inhibits the measured activity by half – was determined as 75 µM.
For `O=[N+]([O-])c1ccc2nonc2c1Sc1nc2ccccc2[nH]1`, the Activity result in series [1], in series [2], in series [4] and in series [6] was “Not Active” in each case. The outcome in series [3] and in series [5] was Active. In addition, the IC50 in series [7] amounted to 3.4 µM.
As for `O=S(=O)(Nc1cc(Sc2nc[nH]n2)c(O)c2ccccc12)c1ccccc1`, the Activity result in series [1], in series [2], in series [4] and in series [6] was “Not Active” throughout. Also, the result in series [3] and in series [5] was Active. In addition, the 50% inhibitory concentration (IC50) in series [7] turned out to be 1.4 µM.
As for `Cc1ccc(N2C(=O)C=CC2=O)cc1`, the Activity result in series [1], in series [2], in series [4] and in series [6] was “Not Active” in each case. Further, the result in series [3] and in series [5] was Active. The 50% inhibitory concentration (IC50) in series [7] amounted to 6 µM.
On to `O=[N+]([O-])c1ccc(Sc2nnc(-c3ccccc3)o2)c2nonc12`, for which the Activity result in series [1], in series [2], in series [4] and in series [6] was “Not Active” in each case. The result in series [3] and in series [5] was Active. The IC50 in series [7] is 1.1 µM.
As for `CC(C)c1ccc(S(=O)(=O)Nc2ccc(O)c(Sc3nc[nH]n3)c2)cc1`, the Activity result in series [1], in series [2], in series [4] and in series [6] was “Not Active” in each case. For the same compound, the result in series [3] and in series [5] was inactive. The IC50 in series [7] came out at 200 µM.
Turning to `O=[N+]([O-])c1c(Sc2ncnc3[nH]cnc23)cc(Cl)c2nsnc12`, the Activity result in series [1], in series [2], in series [4] and in series [6] was “Not Active” each time. In addition, the outcome in series [3] and in series [5] was Active. Also, the half-inhibitory concentration (IC50) in series [7] was determined as 2.2 µM.
On to `COc1ccc(N2C(=O)CC(Sc3n[nH]c(-c4ccc(C)cc4)n3)C2=O)cc1` (configuration not stated), for which the Activity result in series [1], in series [2], in series [4] and in series [6] was “Not Active” throughout. The outcome in series [3] and in series [5] was Active. Further, the half-maximal inhibitory concentration (IC50) in series [7] came out at 10 µM.
Turning to `O=C1C=CC(=O)N1c1ccccc1`, the Activity result in series [1], in series [2], in series [4] and in series [6] was “Not Active” throughout. Moreover, the outcome in series [3] and in series [5] was Active. Further, the IC50 in series [7] amounted to 7.6 µM.
On to `CN(CCO)c1cc(Sc2nnc(-c3ccccc3)o2)c2nonc2c1[N+](=O)[O-]`, for which the Activity result in series [1], in series [2], in series [4] and in series [6] was “Not Active” each time. Besides, the outcome in series [3] and in series [5] was Active. Further, the concentration for half-maximal inhibition (IC50) in series [7] is 5.3 µM.
In the case of `O=S(=O)(Nc1cc(Sc2cccc3cccnc23)c(O)c2ccccc12)c1ccccc1`, the Activity result in series [1], in series [2], in series [4] and in series [6] was “Not Active” throughout. The outcome in series [3] and in series [5] was Active. For the same compound, in series [7], the half-inhibitory concentration (IC50) was determined as 2.4 µM.
Regarding `O=C1C=CC(=O)N1c1cc(Cl)cc(Cl)c1`, the Activity entry in series [1], in series [2], in series [4] and in series [6] was “Not Active” in each case. In addition, the result in series [3] and in series [5] was Active. Also, in series [7], the IC50 worked out at 3.1 µM.
`Cc1ccc(Sc2cc(NS(=O)(=O)c3ccc(Cl)cc3)c3ccccc3c2O)cc1`: the Activity entry in series [1], in series [2], in series [4] and in series [6] was “Not Active” in each case. In series [3], the result was inactive. For the same compound, the outcome in series [5] was Active. Besides, the IC50 in series [7] was determined as 2.9 µM.
For `COc1ccc(Nc2nc(-c3ccc(OC)cc3)[n+](CS(=O)(=O)c3ccc(C)cc3)s2)cc1.O=S(=O)([O-])O`, the Activity entry in series [1], in series [2], in series [4] and in series [6] was “Not Active” throughout. The result in series [3] and in series [5] was Active. In series [7], the IC50 turned out to be 2.7 µM.
As for `COc1ccc(-c2nnc(Sc3ccc([N+](=O)[O-])c4nonc34)o2)cc1`, the Activity entry in series [1], in series [2], in series [4] and in series [6] was “Not Active” in each case. Besides, the outcome in series [3] and in series [5] was Active. For the same compound, in series [7], the IC50 was determined as 0.96 µM.
`O=[N+]([O-])c1ccc(Sc2nnnn2-c2ccccc2)c2nonc12`: the Activity entry in series [1], in series [2], in series [4] and in series [6] was “Not Active” each time. Moreover, the outcome in series [3] and in series [5] was Active. In series [7], the half-inhibitory concentration (IC50) came out at 0.45 µM.
As for `COc1ccc(N2C(=O)C=CC2=O)cc1`, the Activity entry in series [1], in series [2], in series [4] and in series [6] was “Not Active” throughout. Besides, the result in series [3] and in series [5] was Active. Besides, the IC50 in series [7] is 9.2 µM.
In the case of `O=[N+]([O-])c1ccc(Sc2nnc[nH]2)c2nsnc12`, the Activity entry in series [1], in series [2], in series [4] and in series [6] was “Not Active” each time. Further, the outcome in series [3] and in series [5] was Active. The half-inhibitory concentration (IC50) in series [7] stood at 1.7 µM.
As to `Cc1ccc(N2C(=O)CC(Sc3nnc(-c4ccccc4O)o3)C2=O)cc1` (configuration not stated), the Activity result in series [1], in series [2], in series [4] and in series [6] was “Not Active” each time. Further, the outcome in series [3] and in series [5] was Active. In series [7], the half-inhibitory concentration (IC50) worked out at 50 µM.
For the compound `O=[N+]([O-])c1cccc(S(=O)(=O)Nc2cc(Br)c(O)c3ccccc23)c1`, the Activity entry in series [1], in series [2], in series [4] and in series [6] was “Not Active” throughout. Also, the result in series [3] and in series [5] was Active. Besides, the IC50 in series [7] was 5.4 µM.
Take `O=C1C=CC(=O)N1c1ccc(Oc2ccccc2)cc1`: the Activity entry in series [1], in series [2], in series [4] and in series [6] was “Not Active” in each case. The outcome in series [3] and in series [5] was Active. Besides, the IC50 in series [7] stood at 3 µM.
